Test results taken from ChEMBL document CHEMBL1121809, “Cyclic guanidines. 14. Imidazo[1,2-a]thienopyrimidin-2-one derivatives as blood platelet aggregation inhibitors” (J Med Chem, 1981).
“And” between values parts separate entries of the source, which are not always exact repeats. Equal entries are not always repeated.

Key:
Rattus norvegicus [1] = test: Effect on systolic blood pressure in rat after an oral dose at 50 mg/kg (5h after dose); type: functional, Artery
Summary of the method: (§1)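 Male Wistar-Imamichi rats, 250 g, were given the compound orally at (50 mg/7.5 mL)/kg as a suspension in 0.5% CMC or 0.5% Tween 80. Systolic pressure and heart rate were taken by tail-cuff after prewarming at 55–60 °C for 3 min, before dosing and at set times after. Five rats per group, mean ± SD. Pressure is reported as decrease and heart rate as percent change.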

Rattus norvegicus [2] = test: Effect on heart rate in rat after an oral dose at 50 mg/kg (4h after dose); type: functional; summary of the method: as §1
Rattus norvegicus [3] = species: Rattus norvegicus; test: In vitro inhibition of ADP-induced blood platelet aggregation; type: functional
Summary of the method: (§2)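 Rat carotid citrated blood was spun at 230g for 7 min to give PRP, adjusted with PPP to about 5 × 10⁵ platelets/μL. Compound in saline or MeOH was added before 10 μM ADP in Tris-HCl/NaCl pH 7.4 with CaCl₂. Aggregation was read at 30 °C, 1100 rpm, as maximal ΔA. EC50 is the concentration giving 50% inhibition.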

Rattus norvegicus [4] = test: Effect of compound on heart rate in rat after an oral dose at 50 mg/kg; type: functional; summary of the method: as §1
Rattus norvegicus [5] = test: Effect on heart rate in rat after an oral dose at 50 mg/kg (1h after dose); type: functional; summary of the method: as §1
Rattus norvegicus [6] = test: Effect on heart rate in rat after an oral dose at 50 mg/kg (3h after dose); type: functional; summary of the method: as §1
Rattus norvegicus [7] = test: Effect on systolic blood pressure in rat after an oral dose at 50 mg/kg; type: functional, Artery; summary of the method: as §1
Rattus norvegicus [8] = test: Effect on systolic blood pressure in rat after an oral dose at 50 mg/kg (1h after dose); type: functional, Artery; summary of the method: as §1
Rattus norvegicus [9] = species: Rattus norvegicus; test: In vitro inhibition of collagen-induced blood platelet aggregation; type: functional
Summary of the method: (§3)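 Rat PRP (about 5 × 10⁵ platelets/μL) was preincubated with compound added in saline or MeOH. Aggregation was started with bovine tendon collagen suspension in Tris buffer (absorbance 0.270 at 420 nm; lag 2–3 min). Read at 30 °C, 1100 rpm, as initial maximal rate ΔA/min. EC50 is the concentration giving 50% inhibition.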

Rattus norvegicus [10] = test: Effect on systolic blood pressure in rat after an oral dose at 50 mg/kg (3h after dose); type: functional, Artery; summary of the method: as §1
Rattus norvegicus [11] = test: Effect of compound on heart rate in rat after an oral dose at 50 mg/kg (6h after dose); type: functional; summary of the method: as §1
Rattus norvegicus [12] = test: Ex vivo inhibition of collagen-induced blood platelet aggregation in rat was measured 2 hr after administration of vehical alone; type: functional
Summary of the method: (§4)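 Overnight-fasted rats were dosed orally at (50 mg/10 mL)/kg in 0.5% Tween 80; controls got vehicle at 10 mL/kg. PRP was made from carotid citrated blood 2 h later under pentobarbital. Collagen suspension (absorbance 0.270 at 420 nm) drove aggregation at 30 °C, 1100 rpm. Read-out was the initial maximal rate of absorbance fall (ΔA/min). Inhibition percent is versus controls; 5–7 rats, mean ± SD.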

Rattus norvegicus [13] = test: (§5) Ex vivo inhibition of collagen-induced blood platelet aggregation in rat was measured 2 hr after oral administration of 50 mg/kg; type: functional; summary of the method: as §4
Rattus norvegicus [14] = test: Ex vivo inhibition of ADP-induced blood platelet aggregation in rat was measured 2 hr after administration of vehical alone (delta A/min *10e 3); type: functional
Rattus norvegicus [15] = test: Effect on systolic blood pressure in rat after an oral dose at 50 mg/kg (6h after dose); type: functional, Artery; summary of the method: as §1
Rattus norvegicus [16] = test: Effect on heart rate in rat after an oral dose at 50 mg/kg; type: functional; summary of the method: as §1
Rattus norvegicus [17] = test: Effect of compound on systolic blood pressure in rat after an oral dose at 50 mg/kg (24h after dose); type: functional, Artery; summary of the method: as §1
Rattus norvegicus [18] = test: Effect on systolic blood pressure in rat after an oral dose at 50 mg/kg (4h after dose); type: functional, Artery; summary of the method: as §1
Rattus norvegicus [19] = test: Effect of compound on heart rate in rat after an oral dose at 50 mg/kg (5h after dose); type: functional; summary of the method: as §1
Rattus norvegicus [20] = test: Effect of compound on heart rate in rat after an oral dose at 50 mg/kg (24h after dose); Not mention; type: functional, organism-based; set-up: dose 50 mg/kg; summary of the method: as §1
Rattus norvegicus [21] = species: Rattus norvegicus; test: Inhibition of ADP-induced blood platelet aggregation in rat; type: functional; summary of the method: as §2
Rattus norvegicus [22] = species: Rattus norvegicus; test: Inhibition of thrombin-induced blood platelet aggregation in rat; Not mention; type: functional
Summary of the method: (§6)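 Rat PRP was prepared from citrated carotid blood of male Wistar-Imamichi rats (250 g) under pentobarbital anesthesia, spun at 230g for 7 min, and adjusted with PPP to about 5 × 10⁵ platelets/μL. Aggregation was read turbidimetrically at 30 °C with 1100 rpm stirring. Compound in saline or MeOH was added before the agonist. EC50 was estimated from inhibition at three to six concentrations, as the mean of two to three experiments.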

[23] = Inhibition ofADP-induced blood platelet aggregation in human; type: functional
Summary of the method: (§7)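 In vitro platelet aggregation test. EC50 was estimated from the inhibition rate at three to six compound concentrations and given as the mean of two to three experiments.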

Oryctolagus cuniculus = species: Oryctolagus cuniculus; test: Inhibition of serotonin/epinephrine-induced blood platelet aggregation in rabbit; type: functional; summary of the method: as §7
Rattus norvegicus [24] = test: Effect of compound on heart rate in rat after an oral dose at 50 mg/kg (24h after dose); type: functional; summary of the method: as §1
Rattus norvegicus [25] = test: as §5; type: functional; summary of the method: as §4
Rattus norvegicus [26] = test: Inhibition of ADP-induced blood platelet aggregation in rat given compound at an oral dose of 50 mg/kg (delta A/min *10e 3); type: functional
[27] = Inhibition of collagen-induced blood platelet aggregation in human; type: functional
Summary of the method: (§8)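 In vitro aggregation used human platelets. EC50 was estimated from inhibition at three to six compound concentrations and is the mean of two to three experiments.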

Rattus norvegicus [28] = test: Effect of compound on systolic blood pressure in rat after an oral dose at 50 mg/kg (1h after dose); type: functional, Artery; summary of the method: as §1
[29] = Inhibition of ADP-induced blood platelet aggregation in human; type: functional; summary of the method: as §8
Rattus norvegicus [30] = species: Rattus norvegicus; test: Inhibition of collagen-induced blood platelet aggregation in rat; type: functional; summary of the method: as §3
Rattus norvegicus [31] = species: Rattus norvegicus; test: Inhibition of thrombin-induced blood platelet aggregation in rat; type: functional; summary of the method: as §6
Rattus norvegicus [32] = species: Rattus norvegicus; test: Inhibition of arachidonic acid-induced blood platelet aggregation in rat; type: functional
Summary of the method: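 Rat PRP was stimulated with arachidonic acid at 30 °C under stirring, with compound added before the agonist. EC50 was estimated from inhibition at three to six concentrations and is the mean of two to three experiments.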

Rattus norvegicus [33] = test: Inhibition of collagen-induced blood platelet aggregation in rat was measured given compound at an oral dose of 50 mg/kg (delta A/min *10e 3); type: functional; summary of the method: as §4
Rattus norvegicus [34] = test: Inhibition of ADP-induced blood platelet aggregation in rat given vehicle at an oral dose of 50 mg/kg (delta A/min *10e 3); type: functional
Rattus norvegicus [35] = test: Inhibition of collagen-induced blood platelet aggregation in rat was measured given vehicle at an oral dose of 50 mg/kg (delta A/min *10e 3); type: functional; summary of the method: as §4
Rattus norvegicus [36] = test: Effect of compound on heart rate in rat after an oral dose at 50 mg/kg/5h after dose); type: functional; summary of the method: as §1
Rattus norvegicus [37] = test: Effect of compound on heart rate in rat after an oral dose at 50 mg/kg (2h after dose); type: functional; summary of the method: as §1

CN(C(=O)CCCOc1ccc2[nH]c(=O)ccc2c1)C1CCCCC1 [CILOSTAMIDE]
Decrease in blood pressure (Rattus norvegicus [1]): -1 | Change in heart rate (Rattus norvegicus [2]): 21% | EC50 (Rattus norvegicus [3]): 12000 nM | Change in heart rate (Rattus norvegicus [4]): 26% | Change in heart rate (Rattus norvegicus [5]): 22% | Change in heart rate (Rattus norvegicus [6]): 20% | Initial blood pressure (Rattus norvegicus [7]): 125 mmHg | Decrease in blood pressure (Rattus norvegicus [8]): 1 | EC50 (Rattus norvegicus [9]): 1200 nM | Decrease in blood pressure (Rattus norvegicus [10]): -1

O=C1CN2Cc3c(ccc(Cl)c3Cl)N=C2N1 [ANAGRELIDE]
Decrease in blood pressure (Rattus norvegicus [1]): 14 | Change in heart rate (Rattus norvegicus [11]): 33% | Delta A/min (Rattus norvegicus [12]): 0.188 | Delta A/min (Rattus norvegicus [13]): 0.126 ΔA/min | Change in heart rate (Rattus norvegicus [2]): 37% | Delta A/min (Rattus norvegicus [14]): 150 | EC50 (Rattus norvegicus [3]): 800 nM | Decrease in blood pressure (Rattus norvegicus [15]): 14 | Initial heart rate (Rattus norvegicus [16]): 377 bts min-1 | Change in heart rate (Rattus norvegicus [5]): 28% | Change in heart rate (Rattus norvegicus [6]): 31% | Decrease in blood pressure (Rattus norvegicus [17]): 13 | Initial blood pressure (Rattus norvegicus [7]): 130 mmHg | Decrease in blood pressure (Rattus norvegicus [8]): 11 | EC50 (Rattus norvegicus [9]): 20 nM | Decrease in blood pressure (Rattus norvegicus [10]): 16 | Decrease in blood pressure (Rattus norvegicus [18]): 14 | Change in heart rate (Rattus norvegicus [19]): 31%

CC1C(=O)NC2=Nc3sc4c(c3CN21)CCCC4.Cl (stereo not given)
Decrease in blood pressure (Rattus norvegicus [1]): 4 | Delta A/min (Rattus norvegicus [12]): 0.18 | Delta A/min (Rattus norvegicus [13]): 0.002 ΔA/min | Change in heart rate (Rattus norvegicus [2]): 4% | Change in heart rate (Rattus norvegicus [20]): Not mention | EC50 (Rattus norvegicus [3]): 48000 nM | EC50 (Rattus norvegicus [21]): 48000 nM | Initial heart rate (Rattus norvegicus [16]): 440 bts min-1 | Change in heart rate (Rattus norvegicus [5]): 5% | Change in heart rate (Rattus norvegicus [6]): 2% | Initial blood pressure (Rattus norvegicus [7]): 128 mmHg | Decrease in blood pressure (Rattus norvegicus [8]): 24 | EC50 (Rattus norvegicus [9]): 600 nM | Decrease in blood pressure (Rattus norvegicus [10]): 14 | Decrease in blood pressure (Rattus norvegicus [18]): 11 | Change in heart rate (Rattus norvegicus [19]): 4% | EC50 (Rattus norvegicus [22]): Not mention

Cl.O=C1CN2Cc3c(sc4c3CCCC4)N=C2N1
EC50 [23]: 2200 nM | Decrease in blood pressure (Rattus norvegicus [1]): 9 | EC50 (Oryctolagus cuniculus): 3000 nM | Change in heart rate (Rattus norvegicus [24]): -1% | Delta A/min (Rattus norvegicus [25]): 0 | Change in heart rate (Rattus norvegicus [2]): 12% | Delta A/min (Rattus norvegicus [26]): 141 | EC50 [27]: 1200 nM and 400 nM | Decrease in blood pressure (Rattus norvegicus [28]): 4 | EC50 [29]: 2200 nM | EC50 (Rattus norvegicus [3]): 2000 nM | EC50 (Rattus norvegicus [21]): 2000 nM | Decrease in blood pressure (Rattus norvegicus [15]): 6 | Change in heart rate (Rattus norvegicus [4]): 9% | EC50 (Rattus norvegicus [30]): 70 nM | EC50 (Rattus norvegicus [31]): 3000 nM | Initial heart rate (Rattus norvegicus [16]): 467 bts min-1 | Change in heart rate (Rattus norvegicus [5]): 4% | Change in heart rate (Rattus norvegicus [6]): 8% | EC50 (Rattus norvegicus [32]): 500 nM | Decrease in blood pressure (Rattus norvegicus [17]): 4 | Delta A/min (Rattus norvegicus [33]): 0 | Initial blood pressure (Rattus norvegicus [7]): 122 mmHg | EC50 (Rattus norvegicus [9]): 70 nM | Decrease in blood pressure (Rattus norvegicus [10]): 8 | Delta A/min (Rattus norvegicus [34]): 115 | Delta A/min (Rattus norvegicus [35]): 156 | Decrease in blood pressure (Rattus norvegicus [18]): 8 | Change in heart rate (Rattus norvegicus [19]): 9%

Cc1cccc2c1CN1CC(=O)NC1=N2
EC50 [23]: 1700 nM and 10000 nM | Decrease in blood pressure (Rattus norvegicus [1]): 34 | Change in heart rate (Rattus norvegicus [11]): 19% | Change in heart rate (Rattus norvegicus [36]): 18% | Delta A/min (Rattus norvegicus [12]): 0.244 | EC50 (Oryctolagus cuniculus): 3000 nM | Change in heart rate (Rattus norvegicus [24]; 50 mg/kg): 19% and -1% | Delta A/min (Rattus norvegicus [25]): 0.11 ΔA/min | EC50 [27]: 700 nM | EC50 (Rattus norvegicus [3]): 5000 nM | Decrease in blood pressure (Rattus norvegicus [15]): 35 | EC50 (Rattus norvegicus [31]): 3000 nM | Initial heart rate (Rattus norvegicus [16]): 464 bts min-1 | Change in heart rate (Rattus norvegicus [5]): 18% | Change in heart rate (Rattus norvegicus [6]): 17% | EC50 (Rattus norvegicus [32]): 500 nM | Decrease in blood pressure (Rattus norvegicus [17]): 12 | Decrease in blood pressure (Rattus norvegicus [8]): 23 | Change in heart rate (Rattus norvegicus [37]): 20% | EC50 (Rattus norvegicus [9]): 800 nM | Decrease in blood pressure (Rattus norvegicus [10]): 26
